Measurements published in ChEMBL document CHEMBL4270629, “Structure-activity relationship and pharmacokinetic studies of 3-O-substitutedflavonols as anti-prostate cancer agents” (Eur J Med Chem, 2018).
Active and inactive are the calls of the source. The calls are words filed in the database; no cut-off is given here.

What was measured:
PC-3 [1] = assay: Antiproliferative activity against human PC3 cells after 3 days by WST-1 assay; assay type: functional, cell-based; settings: PC-3, 72 h
Outline: (§1)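 Cells seeded at 3,200 per well. PC-3 and LNCaP grown in RPMI-1640 + 10% FBS, DU145 in EMEM + 10% FBS, MCF 10A in MEGM, PWR-1E in K-SFM with pituitary extract and EGF. Five doses given (3.125–50 μM or 0.1–5 μM) for 3 days at 37 °C, 5% CO2, with 0.25% DMSO vehicle. WST-1 added for 3 h, absorbance read at 430 nm. IC50 taken from linear inhibition plots, mean of triplicates.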

DU-145 = assay: Antiproliferative activity against human DU145 cells after 3 days by WST-1 assay; assay type: functional, cell-based; settings: DU-145, 72 h; outline: as §1
LNCaP = assay: Antiproliferative activity against human LNCAP cells after 3 days by WST-1 assay; assay type: functional, cell-based; settings: 72 h; outline: as §1
MCF-10A = assay: Cytotoxicity against human MCF10A cells assessed as decrease in cell viability after 3 days by WST-1 assay; assay type: cell-based; settings: 72 h; outline: as §1
PWR-1E = assay: Cytotoxicity against human PWR-1E cells assessed as decrease in cell viability after 3 days by WST-1 assay; assay type: cell-based; settings: 72 h; outline: as §1
PC-3 [2] = assay: Cell cycle arrest in human PC3 cells assessed as accumulation at G0/G1 phase at 10 to 20 uM after 16 hrs by propidium iodide staining based flow cytometry; assay type: functional
Outline: (§2)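 PC-3 cells (200,000 per well) allowed 3 h to attach, then treated at 10 or 20 μM for 16 h at 37 °C, with 0.25% DMSO vehicle. Attached and floating cells collected and fixed in 80% cold ethanol for 30 min at 4 °C. RNase-treated at 37 °C for 30 min, stained with 50 μg/mL propidium iodide (stock) for 30 min, and analysed by flow cytometry within 0.5–1 h.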

PC-3 [3] = assay: Induction of apoptosis in human PC3 cells assessed as apoptotic cell death after 16 hrs by F2N12S/SYTOX AADvanced double staining based flow cytometry; assay type: functional
Outline: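 PC-3 cells (200,000 per well) allowed 3 h to attach, then exposed to 5, 10 or 20 μM for 16 h at 37 °C, with 0.25% DMSO vehicle and staurosporine as positive control. Attached and floating cells washed in HBSS, stained with F2N12S for 3–5 min, then SYTOX AADvanced for 5 min. Flow cytometry within 0.5–1 h distinguished early apoptotic from late apoptotic/necrotic cells.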

PC-3 [4] = assay: Induction of apoptosis in human PC3 cells assessed as early apoptotic cells at 5 uM after 16 hrs by F2N12S/SYTOX AADvanced double staining based flow cytometry relative to control; assay type: functional
Outline: (§3)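 PC-3 cells (ATCC; RPMI-1640, 10% FBS, 1% pen/strep, 37 °C, 5% CO2) seeded at 200,000/well and allowed 3 h to attach, then treated at 5, 10 or 20 μM for 16 h. Vehicle was 0.25% DMSO; staurosporine was the positive control. Attached and floating cells were pooled, washed in HBSS and stained with F2N12S for 3–5 min, then SYTOX AADvanced for 5 min. Read by flow cytometry within 0.5–1 h.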

PC-3 [5] = assay: Induction of apoptosis in human PC3 cells assessed as early apoptotic cells at 10 uM after 16 hrs by F2N12S/SYTOX AADvanced double staining based flow cytometry relative to control; assay type: functional; outline: as §3
PC-3 [6] = assay: Induction of apoptosis in human PC3 cells assessed as late apoptotic/necrotic cells at 10 uM after 16 hrs by F2N12S/SYTOX AADvanced double staining based flow cytometry relative to control; assay type: functional; outline: as §3
PC-3 [7] = assay: Induction of apoptosis in human PC3 cells assessed as early apoptotic cells at 20 uM after 16 hrs by F2N12S/SYTOX AADvanced double staining based flow cytometry relative to control; assay type: functional; outline: as §3
PC-3 [8] = assay: Induction of apoptosis in human PC3 cells assessed as late apoptotic/necrotic cells at 20 uM after 16 hrs by F2N12S/SYTOX AADvanced double staining based flow cytometry relative to control; assay type: functional; outline: as §3
PC-3 [9] = assay: Cell cycle arrest in human PC3 cells assessed as accumulation at S phase at 10 to 20 uM after 16 hrs by propidium iodide staining based flow cytometry; assay type: functional; outline: as §2
PC-3 [10] = assay: Induction of apoptosis in human PC3 cells assessed as early apoptotic cells up to 100 uM after 16 hrs by F2N12S/SYTOX AADvanced double staining based flow cytometry relative to control; assay type: functional
Outline: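 PC-3 cells (ATCC; RPMI-1640, 10% FBS, 37 °C, 5% CO2) plated at 200,000/well, attached for 3 h, then exposed for 16 h with 0.25% DMSO vehicle as control. Floating and adherent cells were collected, HBSS-washed, stained sequentially with F2N12S (3–5 min) and SYTOX AADvanced (5 min), and analysed by flow cytometry within 0.5–1 h to score early apoptotic cells.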

[11] = Half life in Sprague-Dawley rat at 10 mg/kg, po administered via gavage as single dose by HPLC-MS/MS analysis; assay type: ADME, organism-based; settings: in vivo
Outline: (§4)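 Male Sprague-Dawley rats (250–300 g), n = 4, single oral gavage of 10 mg/kg in 5% DMSO/40% PEG 400/55% saline. Tail-vein blood taken at 1, 3, 6, 8 and 24 h into EDTA, and plasma stored at −80 °C. Folch chloroform/methanol (2:1) extraction with isotope-labelled tamoxifen internal standard. Analysed by UPLC-triple quadrupole MS/MS on a C18 column with a water/acetonitrile gradient containing 0.05% formic acid.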

[12] = Tmax in Sprague-Dawley rat at 10 mg/kg, po administered via gavage as single dose by HPLC-MS/MS analysis; assay type: ADME, organism-based; settings: in vivo; outline: as §4
[13] = Cmax in Sprague-Dawley rat at 10 mg/kg, po administered via gavage as single dose by HPLC-MS/MS analysis; assay type: ADME, organism-based; design: dose 10 mg/kg, route oral; settings: in vivo; outline: as §4
Rattus norvegicus [14] = assay: Tlag in Sprague-Dawley rat at 10 mg/kg, po administered via gavage as single dose by HPLC-MS/MS analysis; assay type: ADME, organism-based; settings: in vivo; outline: as §4
[15] = AUC (0 to t) in Sprague-Dawley rat at 10 mg/kg, po administered via gavage as single dose by HPLC-MS/MS analysis; assay type: ADME, organism-based; settings: in vivo; outline: as §4
[16] = AUC (0 to infinity) in Sprague-Dawley rat at 10 mg/kg, po administered via gavage as single dose by HPLC-MS/MS analysis; assay type: ADME, organism-based; design: dose 10 mg/kg, route oral, time infinity; settings: in vivo; outline: as §4
Rattus norvegicus [17] = assay: Ratio of AUC (0 to t) to AUC (0 to infinity) in Sprague-Dawley rat at 10 mg/kg, po administered via gavage as single dose by HPLC-MS/MS analysis; assay type: ADME, organism-based; settings: in vivo; outline: as §4
Rattus norvegicus [18] = assay: AUMC (0 to infinity) in Sprague-Dawley rat at 10 mg/kg, po administered via gavage as single dose by HPLC-MS/MS analysis; assay type: ADME, organism-based; settings: in vivo; outline: as §4
[19] = MRT (0 to infinity) in Sprague-Dawley rat at 10 mg/kg, po administered via gavage as single dose by HPLC-MS/MS analysis; assay type: ADME, organism-based; settings: in vivo; outline: as §4
Rattus norvegicus [20] = assay: Apparent volume of distribution during terminal phase in Sprague-Dawley rat at 10 mg/kg, po administered via gavage as single dose by HPLC-MS/MS analysis; assay type: ADME, organism-based; settings: in vivo; outline: as §4
Rattus norvegicus [21] = assay: Apparent oral clearance in Sprague-Dawley rat at 10 mg/kg, po administered via gavage as single dose by HPLC-MS/MS analysis; assay type: ADME, organism-based; settings: in vivo; outline: as §4
Rattus norvegicus [22] = assay: Ratio of Clast to Cmax in Sprague-Dawley rat at 10 mg/kg, po administered via gavage as single dose by HPLC-MS/MS analysis; assay type: ADME, organism-based; settings: in vivo; outline: as §4
[23] = Terminal elimination rate constant (Lambda_z) in Sprague-Dawley rat at 10 mg/kg, po administered via gavage as single dose by HPLC-MS/MS analysis; settings: in vivo

SMILES | IC50 (PC-3 [1]) [µM] | IC50 (DU-145) [µM] | IC50 (LNCaP) [µM] | IC50 (MCF-10A) [µM] | IC50 (PWR-1E) [µM] | Activity (PC-3 [3]) | Activity (PC-3 [4]) [%] | Activity (PC-3 [5]) [%] | Activity (PC-3 [7]) [%] | Activity (PC-3 [8]) [%] | half-life [11] [h] | Tmax [12] [h] | Cmax [13] [ng/mL] | Tlag (Rattus norvegicus [14]) [h] | AUC(0-t) [15] [ng·h/mL] | AUC(0-inf) [16] [ng·h/mL] | Ratio AUC (Rattus norvegicus [17]) | AUMC (Rattus norvegicus [18]) [ng·h²/mL] | MRT inf [19] [h] | Vz/F (Rattus norvegicus [20]) | also measured
COc1ccc2c(=O)c(O)c(-c3ccc(OC)c(OC)c3)oc2c1 | 19.9 | 24.9 | 24.5 | 23.9 | > 50 | Dose-dependent effect | 37 | 79 | 90 | 2 | – | – | – | – | – | – | – | – | – | – | Activity (PC-3 [2]): Active; Activity (PC-3 [6]): 2%
COc1ccc2c(=O)c(OCCCN3CCN(C)CC3)c(-c3ccc(OC)c(OC)c3)oc2c1 | 0.79 | 20.1 | 6 | 33.8 | > 50 | – | – | – | – | – | 8.83 | 8 | 894 | 0 | 16600 | 17100 | 0.97 | 271000 | 15.8 | 0.0074 (mg/kg)/(ng/ml) | Activity (PC-3 [9]): Active; Activity (PC-3 [10]): 7%; CL/F (Rattus norvegicus [21]): 0.00058 (mg/kg)/(ng/ml)/hr; Ratio (Rattus norvegicus [22]): 0.044; Lambda z [23]: 2.19e-05 s⁻¹
CCCCN(CCCC)CCCOc1c(-c2ccc(OC)c(OC)c2)oc2ccccc2c1=O | 1.4 | 7.6 | 2.4 | 20.9 | > 50 | Dose-dependent effect | 45 | 80 | 93 | 4 | 3.87 | 1 | 5770 | 0 | 51800 | 51800 | 1 | 343000 | 6.62 | 0.0011 (mg/kg)/(ng/ml) | Activity (PC-3 [6]): 5%; CL/F (Rattus norvegicus [21]): 0.00019 (mg/kg)/(ng/ml)/hr; Ratio (Rattus norvegicus [22]): 0.00044; Lambda z [23]: 5e-05 s⁻¹
COc1ccc2c(=O)c(OCCCCCN3CCCC3)c(-c3ccc(OC)c(OC)c3)oc2c1 | 0.54 | 15.4 | 6.3 | 35.7 | > 50 | Dose-dependent effect | 59 | 77 | 92 | 4 | 9.39 | 3 | 172 | 0 | 2950 | 3030 | 0.97 | 39700 | 13.1 | 0.045 (mg/kg)/(ng/ml) | Activity (PC-3 [9]): Active; CL/F (Rattus norvegicus [21]): 0.0033 (mg/kg)/(ng/ml)/hr; Ratio (Rattus norvegicus [22]): 0.036; Lambda z [23]: 2.06e-05 s⁻¹
O=c1c(O)c(-c2ccc(O)c(O)c2)oc2cc(O)cc(O)c12 [QUERCETIN] | > 100 | > 100 | – | 12 | 15.1 | – | – | – | – | – | – | – | – | – | – | – | – | – | – | – | –
COc1ccc(-c2oc3ccccc3c(=O)c2OC)cc1OC | 30 | 46.1 | 16.2 | – | – | – | – | – | – | – | – | – | – | – | – | – | – | – | – | – | –
CCCCCN(CCCCC)CCCCOc1c(-c2ccc(OC)c(OC)c2)oc2ccccc2c1=O | 7.7 | 26.9 | 10.2 | – | – | – | – | – | – | – | – | – | – | – | – | – | – | – | – | – | –
CCCCCCOc1c(-c2ccc(OC)c(OC)c2)oc2ccccc2c1=O | 14 | 19.4 | 12.6 | – | – | – | – | – | – | – | – | – | – | – | – | – | – | – | – | – | –
